ChEMBL document CHEMBL1156156, “Conformationally-restricted amino acid analogues bearing a distal sulfonic acid show selective inhibition of system x(c)(-) over the vesicular glutamate transporter” (Bioorg Med Chem Lett, 2010)

Key:
Rattus norvegicus = species: Rattus norvegicus; assay: Inhibition of VGLUT in rat brain synaptic vesicles assessed as [3H]L-glutamate uptake at 5 mM after 24 hrs by liquid scintillation counting; format: tissue-based
In short: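 Vesicular uptake used 250 μM L-glutamate as substrate, with inhibitor at 5 mM.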

[1] = molecular target: T1, Cystine/glutamate transporter (Homo sapiens) (UniProt Q9UPY5); assay: Inhibition of amino acid transport system xc- in human SNB19 cells assessed as [3H]L-glutamate uptake at 500 uM after 24 hrs by liquid scintillation counting; format: cell-based; conditions: SNB-19
T1 sequence (whole entry): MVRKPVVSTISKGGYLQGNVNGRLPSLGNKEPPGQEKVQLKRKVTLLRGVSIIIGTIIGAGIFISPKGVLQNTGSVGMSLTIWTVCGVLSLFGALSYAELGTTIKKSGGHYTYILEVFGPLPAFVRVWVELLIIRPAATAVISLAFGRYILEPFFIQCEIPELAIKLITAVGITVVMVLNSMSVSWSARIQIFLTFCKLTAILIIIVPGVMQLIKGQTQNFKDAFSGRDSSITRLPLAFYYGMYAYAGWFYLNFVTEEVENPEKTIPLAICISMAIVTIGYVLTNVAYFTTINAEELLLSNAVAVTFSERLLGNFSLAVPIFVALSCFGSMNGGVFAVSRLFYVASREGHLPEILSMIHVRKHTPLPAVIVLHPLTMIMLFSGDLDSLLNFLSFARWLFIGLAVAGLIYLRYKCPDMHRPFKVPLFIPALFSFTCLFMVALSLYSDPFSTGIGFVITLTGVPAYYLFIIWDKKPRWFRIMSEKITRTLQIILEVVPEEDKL
In short: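 Uptake begun by adding ³H-L-glutamate (100 μM) with inhibitor (500 μM) to the wells and run for 5 min. Wells rinsed three times with 0°C HBHS, and cells lysed in 0.4 M NaOH for 24 h. A 200 μl aliquot was acidified with acetic acid and radioactivity counted against background.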

[2] = molecular target: T2, Cystine/glutamate transporter (Homo sapiens, UniProt Q9UPY5); assay: Inhibition of amino acid transport system xc-
T2 sequence (Q9UPY5 whole entry): T1 sequence (whole entry)
In short: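 Cells were given 100 μM ³H-L-glutamate plus 500 μM inhibitor, and uptake ran for 5 min. Wells were rinsed three times with 0°C HBHS, and cells were lysed in 0.4 M NaOH for 24 h. Acetic acid was added to a lysate aliquot, and radioactivity was counted against background.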

[3] = Inhibition of VGLUT

Row | Structure (SMILES) | Drug uptake (Rattus norvegicus) [%] | Drug uptake [1] [%] | IC50 [2] [µM] | IC50 [3] [µM]
1 | N[C@@H](C(=O)O)c1ccc(S(=O)(=O)O)s1 | 104 | 55 |  | 
2 | N[C@@H](C(=O)O)c1ccc(S(=O)(=O)O)cc1 | 108 | 98 |  | 
3 | NC(C(=O)O)c1ccc(Br)s1 (stereo unspecified) | 37 | 83 |  | 
4 | NC(C(=O)O)c1ccc(S(=O)(=O)O)s1 (stereo unspecified) | 81 | 26 |  | 
5 | N[C@@H](Cn1oc(=O)[nH]c1=O)C(=O)O [QUISQUALATE] |  |  | 5 | 
6 | Nc1c(/N=N/c2ccc(-c3ccc(/N=N/c4cc(S(=O)(=O)O)c5ccccc5c4N)cc3)cc2)cc(S(=O)(=O)O)c2ccccc12 | 31 |  |  | 
7 | N[C@@H](CS)C(=O)O |  | 22 |  | 
8 | N[C@@H](COS(=O)(=O)O)C(=O)O |  |  | 26 | 
9 | NC(C(=O)O)c1ccc(-c2ccc(C(=O)O)cc2)cc1 (stereo unspecified) | 75 | 27 |  | 
10 | N[C@H](C(=O)O)c1ccc(C(=O)O)cc1 |  |  | 5 | 
11 | NC(Cc1ccc(Br)cc1S(=O)(=O)O)C(=O)O (stereo unspecified) | 77 | 83 |  | 
12 | CC(N)(Cc1ccc(S(=O)(=O)O)cc1)C(=O)O (stereo unspecified) | 98 | 106 |  | 
13 | N[C@@H](CCS(=O)(=O)O)C(=O)O |  |  | 35 | 
14 | N[C@H](Cc1ccc(S(=O)(=O)O)cc1)C(=O)O | 102 | 101 |  | 
15 | Cc1cc(-c2ccc(/N=N/c3c(S(=O)(=O)O)cc4cc(S(=O)(=O)O)cc(N)c4c3O)c(C)c2)ccc1/N=N/c1c(S(=O)(=O)O)cc2cc(S(=O)(=O)O)cc(N)c2c1O [TRYPAN BLUE] |  |  |  | 0.05
16 | N[C@@H](Cc1ccc(S(=O)(=O)O)cc1)C(=O)O | 131 | 90 |  | 
17 | Cc1c(C(=O)O)sc(N)c1C(=O)O | 44 | 57 |  | 
18 | Cc1csc(C(=O)O)c1N | 91 | 83 |  | 
19 | Cc1cc(C(N)C(=O)O)sc1C (stereo unspecified) | 57 | 73 |  | 
20 | NC(C(=O)O)c1c[nH]cn1 (stereo unspecified) | 95 | 96 |  | 
21 | NC(C(=O)O)c1ccc(-c2cccs2)s1 (stereo unspecified) | 53 | 69 |  | 
22 | N[C@H](C(=O)O)c1ccc(S(=O)(=O)O)s1 | 92 | 32 |  | 
23 | N[C@H](C(=O)O)c1ccc(S(=O)(=O)O)cc1 | 105 | 55 |  | 
24 | NC(C(=O)O)c1csc2ccccc12 (stereo unspecified) | 31 | 53 |  | 
